Measurements from different studies.
Protocols differ between the studies behind these lines.
CDK17: Cyclin-dependent kinase 17 (CDK17, Homo sapiens, UniProt Q00537)
CDK17 with cyclin Y: Cyclin-dependent kinase 17, with cyclin Y (CDK17, Homo sapiens, UniProt Q00537)

| Structure (SMILES) | target | effect on | mode | technique | concentration | measurement | result |
| --- | --- | --- | --- | --- | --- | --- | --- |
| COc1ccc2cc(OCC3(C(=O)O)CN(C(=O)c4ccc(F)cc4)C3)ccc2c1 | CDK17 | cell-free assay | – | competition with immobilised ligand | 1 µM | remaining binding | 100% |
| Cn1c2c(c3ccccc31)C(C#N)C(C)(C)NC2=O (stereo not drawn) | CDK17 | thermal stability | – | DSF | 10 µM | ΔTm | 0 °C |
| CCCCNc1ncc2c(-c3ccc(F)cc3)nn(C[C@H]3CC[C@H](N)CC3)c2n1 | CDK17 | target engagement in cells | inhibitor | chemoproteomics | 20 mM | inhibition | 41.7% |
| O=C(Nc1cnn(-c2csc(C(=O)NC3COC3)c2)c1)Nc1c(F)cccc1Cl | CDK17 with cyclin Y | enzyme activity | inhibitor | – | 5 µM | remaining activity | 96% |
| Cn1c2c(c3ccc(Cl)c(Cl)c31)C(C#N)C(C)(C)NC2=O (stereo not drawn) | CDK17 | thermal stability | – | DSF | 10 µM | ΔTm | 1.1 °C |
| CC(C)CC(=O)N1CCc2nc(-c3ccc(Br)cc3)nc(N(C)Cc3ccccc3)c2C1 | CDK17 | cell-free assay | – | competition with immobilised ligand | 0.1 µM | remaining binding | 100% |
| CCC1(CC)NC(=O)c2c(c3ccc(Cl)c(Cl)c3n2C)C1C#N (stereo not drawn) | CDK17 | thermal stability | – | DSF | 10 µM | ΔTm | 0.7 °C |
| O=C(N[C@H]1CCCCC/C=C\C2C[C@@]2(C(=O)O)NC(=O)[C@@H]2C[C@@H](Oc3ccncc3)CN2C1=O)OC1CCCC1 (stereo partly drawn) | CDK17 | binding | – | competition with immobilised ligand | 1 µM | remaining binding | 89% |
| CCN1CCC2(CC1)NC(=O)c1c(c3ccc(Cl)c(Cl)c3n1C)C2C#N (racemic) | CDK17 | thermal stability | – | DSF | 10 µM | ΔTm | 0 °C |
| Cc1sc(C(=O)NC2COC2)cc1-n1cc(NC(=O)Nc2c(F)cccc2Cl)cn1 | CDK17 with cyclin Y | enzyme activity | inhibitor | – | 10 µM | remaining activity | 102% |
| Cc1ccc(C(=O)Nc2ccc(CN3CCN(C)CC3)c(C(F)(F)F)c2)cc1C#Cc1cnc2cccnn12 | CDK17 | enzyme activity | inhibitor | – | 23.5 nM | remaining activity | 7.6% |
| CN(CCCC(F)(F)F)c1nccc(-c2cnn3ncccc23)n1 | CDK17 | binding | – | – | 1 µM | remaining binding | 90% |
